# In publication PMC6911349 (Drug Design, Development and Therapy, 2019):
# Where a name gives a salt, the structure may show the parent alone. Read-outs that look alike come from different tables or passages of the source.
# Experiments:
# [1] = tested on: Ascaridia galli; assay: Anthelmintic study
# In short: (§1)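 P. posthuma (7–9 cm) collected from muddy soil; A. galli taken from domestic chicken intestine. Test compound suspended in distilled water with Tween 80 at 10, 20 and 40 mg. 25 mL per Petri dish, six worms per dish. […] Paralysis and death times recorded.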
# [2] = tested on: Pheretima posthuma; assay: Anthelmintic study
# In short: as §1
# [3] = ABTS anti-radicals study
# In short: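 ABTS (7 mM) combined with […] and held in the dark at 25 °C for 12–16 h to form radicals. Diluted in 0.01 M phosphate buffer, pH 7.4, to A734 of 0.70. 300 µL test compound solution added to 3.0 mL radical solution; decrease in absorbance recorded. Ascorbic acid as reference.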
# [4] = H2O2 anti-radicals study
# In short: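 2 mM H2O2 in 50 mM phosphate buffer, pH 7.4, mixed with 0.1 mL test compound at various concentrations. Absorbance at 230 nm read against blank after 10 min; H2O2 scavenging calculated from absorbance.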
# [5] = DPPH radical scavenging assay
# In short: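 Test compound dilutions of 62.50–1000 µg/mL; 0.1 mL of each added to 3.0 mL DPPH in methanol. Incubated 30 min, then absorbance read at 517 nm. % scavenging = [(A0–A1)/A0]×100, where A0 is control and A1 is test absorbance. Ascorbic acid as reference.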
# [6] = molecular target: α-glucosidase (Saccharomyces cerevisiae, UniProt P53341); assay: α-Glucosidase inhibition chromogenic assay; type: biochemical
# α-glucosidase, sequence (P53341 whole entry): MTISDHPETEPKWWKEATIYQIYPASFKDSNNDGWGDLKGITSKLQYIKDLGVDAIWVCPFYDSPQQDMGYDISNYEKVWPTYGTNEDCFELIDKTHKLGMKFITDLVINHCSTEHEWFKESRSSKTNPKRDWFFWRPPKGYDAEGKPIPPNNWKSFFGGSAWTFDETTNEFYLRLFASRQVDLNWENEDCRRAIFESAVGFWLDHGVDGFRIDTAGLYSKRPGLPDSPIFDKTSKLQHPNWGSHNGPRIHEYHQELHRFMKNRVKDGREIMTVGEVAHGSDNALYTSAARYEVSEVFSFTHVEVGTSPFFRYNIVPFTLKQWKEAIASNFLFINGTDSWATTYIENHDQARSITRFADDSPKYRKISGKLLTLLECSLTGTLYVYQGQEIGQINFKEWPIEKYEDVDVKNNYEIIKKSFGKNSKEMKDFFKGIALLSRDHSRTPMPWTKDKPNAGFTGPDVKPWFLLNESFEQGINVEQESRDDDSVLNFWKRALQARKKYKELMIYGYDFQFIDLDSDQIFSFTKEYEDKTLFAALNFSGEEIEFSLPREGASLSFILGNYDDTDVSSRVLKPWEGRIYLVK
# [7] = molecular target: butyrylcholinesterase (BChE) (Equus caballus, UniProt P81908); assay: Butyrylcholinesterase inhibitory assay; type: biochemical, equine; settings: for inhibition at 62.5 µg/mL: read-out: Butyrylcholinesterase (BChE) Percent Inhibition (Mean±SEM), 62.5 μg/mL; for inhibition at 125 µg/mL: read-out: Butyrylcholinesterase (BChE) Percent Inhibition (Mean±SEM), 125 μg/mL; for inhibition at 250 µg/mL: read-out: Butyrylcholinesterase (BChE) Percent Inhibition (Mean±SEM), 250 μg/mL; for inhibition at 1000 µg/mL: read-out: Butyrylcholinesterase (BChE) Percent Inhibition (Mean±SEM), 1000 μg/mL
# butyrylcholinesterase (BChE), sequence (P81908 whole entry): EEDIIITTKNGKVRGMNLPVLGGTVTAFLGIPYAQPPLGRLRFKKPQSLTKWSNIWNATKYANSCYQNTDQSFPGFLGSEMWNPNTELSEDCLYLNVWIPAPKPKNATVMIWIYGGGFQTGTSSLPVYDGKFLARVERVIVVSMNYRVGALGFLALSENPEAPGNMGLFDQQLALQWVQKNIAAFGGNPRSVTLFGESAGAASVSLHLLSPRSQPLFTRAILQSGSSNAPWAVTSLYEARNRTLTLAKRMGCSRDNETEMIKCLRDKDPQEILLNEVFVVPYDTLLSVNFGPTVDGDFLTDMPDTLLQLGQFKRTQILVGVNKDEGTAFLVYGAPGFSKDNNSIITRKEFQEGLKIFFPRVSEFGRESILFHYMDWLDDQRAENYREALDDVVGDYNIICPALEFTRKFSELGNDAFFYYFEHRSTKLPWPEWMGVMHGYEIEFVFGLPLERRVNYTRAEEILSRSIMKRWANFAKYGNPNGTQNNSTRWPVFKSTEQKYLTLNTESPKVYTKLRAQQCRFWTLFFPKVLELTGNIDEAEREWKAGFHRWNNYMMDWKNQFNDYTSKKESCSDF
# [8] = tested on: HCT-116; assay: MTT assay; type: cell-based; settings: Homo sapiens, HCT-116, 48 h
# In short: (§2)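 Cells grown in DMEM with 10% FBS, streptomycin 100 µg/mL and penicillin 100 IU/mL, at 37 °C, 5% CO2. Seeded at 6×10^4 cells/mL (80% confluence) and incubated overnight. Medium replaced with fresh medium holding test compound at 31.25–1000 ppm for 48 h.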
# [9] = tested on: MCF-7; assay: MTT assay; type: cell-based; settings: Homo sapiens, MCF7, 48 h
# In short: as §2
# [10] = tested on: MDA-MB-231; assay: MTT assay; type: cell-based; settings: Homo sapiens, MDA-MB-231, 48 h
# In short: as §2
# [11] = tested on: NIH/3T3; assay: MTT assay; type: cell-based; settings: Mus musculus, NIH3T3, 48 h
# In short: as §2
# [12] = molecular target: acetylcholinesterase (AChE) (Electrophorus electricus, UniProt O42275); assay: biochemical; design: species or system electric eel
# acetylcholinesterase (AChE), sequence (O42275 24-633): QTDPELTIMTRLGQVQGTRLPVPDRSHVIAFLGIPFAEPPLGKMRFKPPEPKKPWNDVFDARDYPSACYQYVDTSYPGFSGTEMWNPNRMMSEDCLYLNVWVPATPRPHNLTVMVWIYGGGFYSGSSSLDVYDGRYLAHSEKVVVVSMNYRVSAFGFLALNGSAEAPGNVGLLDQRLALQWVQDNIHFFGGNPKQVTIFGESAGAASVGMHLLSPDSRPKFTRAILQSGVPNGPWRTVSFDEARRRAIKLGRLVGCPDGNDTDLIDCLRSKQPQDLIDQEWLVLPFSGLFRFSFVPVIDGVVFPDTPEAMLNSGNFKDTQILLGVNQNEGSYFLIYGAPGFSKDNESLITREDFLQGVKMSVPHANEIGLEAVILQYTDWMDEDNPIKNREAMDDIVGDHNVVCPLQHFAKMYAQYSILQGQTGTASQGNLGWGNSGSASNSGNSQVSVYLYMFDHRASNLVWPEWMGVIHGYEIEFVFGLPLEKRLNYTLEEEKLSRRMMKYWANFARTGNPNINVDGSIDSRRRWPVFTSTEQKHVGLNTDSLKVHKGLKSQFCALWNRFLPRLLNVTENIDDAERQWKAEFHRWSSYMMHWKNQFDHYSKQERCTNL
# [13] = MTT assay, normal cell line; type: cell-based; settings: human, WI-38 normal cell line
# In short: as §2
# [14] = tested on: WI-38; assay: MTT assay, normal cell line; type: cell-based; settings: Homo sapiens, WI-38, WI-38 normal cell line
# In short: as §2
# [15] = 40 mg/mL, listed as albendazole
# [16] = 1000 µg/mL, listed as test compound
# [17] = 40 mg/mL, listed as test compound
smiles,measurement,setting,value
"CCCSc1ccc2nc(NC(=O)OC)[nH]c2c1 [Alb, Albendazole, reference compound]",Ascaridia galli Death Time,[1]; 10 mg/mL,36.32 ± 1.36 min
same,Ascaridia galli Paralysis Time,[1]; 10 mg/mL,11.26 ± 2.81 min
same,Ascaridia galli Death Time,[1]; 20 mg/mL,32.56 ± 1.93 min
same,Ascaridia galli Paralysis Time,[1]; 20 mg/mL,09.45 ± 1.63 min
same,Ascaridia galli Death Time,[1]; 40 mg/mL,25.68 ± 3.62 min
same,Ascaridia galli Paralysis Time,[1]; 40 mg/mL,07.18 ± 1.74 min
same,Pheretima posthuma Death Time,[2]; 10 mg/mL,48.70 ± 2.06 min
same,Pheretima posthuma Paralysis Time,[2]; 10 mg/mL,09.08 ± 1.56 min
same,Pheretima posthuma Death Time,[2]; 20 mg/mL,39.33 ± 1.54 min
same,Pheretima posthuma Paralysis Time,[2]; 20 mg/mL,07.24 ± 1.38 min
same,Pheretima posthuma Death Time,[2]; 40 mg/mL,28.92 ± 2.68 min
same,Pheretima posthuma Paralysis Time,[2]; 40 mg/mL,04.67 ± 0.57 min
same,Pheretima posthuma Death Time,[2]; [15],28.92 min
same,Pheretima posthuma Paralysis Time,[2]; [15],4.67 min
"O=C1O[C@H]([C@@H](O)CO)C(O)=C1O [Ascorbic acid, ascorbic acid, reference compound]",ABTS IC50 value,[3],18.04 µg/mL
same,ABTS % Inhibition (Mean±SEM),[3]; 62.5 µg/mL,59.12±0.34%
same,ABTS % Inhibition (Mean±SEM),[3]; 125 µg/mL,64.47±0.49%
same,ABTS % Inhibition (Mean±SEM),[3]; 250 µg/mL,69.75±0.14%
same,ABTS % Inhibition (Mean±SEM),[3]; 500 µg/mL,76.59±0.30%
same,ABTS % Inhibition (Mean±SEM),[3]; 1000 µg/mL,81.85±0.18%
same,H2O2 IC50 value,[4],29.73 µg/mL
same,H2O2 % Inhibition (Mean±SEM),[4]; 62.5 µg/mL,56.67±1.67%
same,H2O2 % Inhibition (Mean±SEM),[4]; 125 µg/mL,61.33±1.33%
same,H2O2 % Inhibition (Mean±SEM),[4]; 250 µg/mL,68.85±1.85%
same,H2O2 % Inhibition (Mean±SEM),[4]; 500 µg/mL,74.67±0.67%
same,H2O2 % Inhibition (Mean±SEM),[4]; 1000 µg/mL,78.00±1.15%
same,DPPH IC50 value,[5],11.39 µg/mL
same,DPPH % Inhibition (Mean±SEM),[5]; 62.5 µg/mL,61.35±0.18%
same,DPPH % Inhibition (Mean±SEM),[5]; 125 µg/mL,66.20±0.15%
same,DPPH % Inhibition (Mean±SEM),[5]; 250 µg/mL,73.42±0.11%
same,DPPH % Inhibition (Mean±SEM),[5]; 500 µg/mL,78.62±0.17%
same,DPPH % Inhibition (Mean±SEM),[5]; 1000 µg/mL,83.53±0.20%
"C[C@H]1O[C@H](O[C@H]2[C@H](O)[C@@H](O)[C@@H](O[C@H]3[C@H](O)[C@@H](O)C(O)O[C@@H]3CO)O[C@@H]2CO)[C@H](O)[C@@H](O)[C@@H]1N[C@H]1C=C(CO)[C@@H](O)[C@H](O)[C@H]1O (some centres unmarked) [Acarbose, acarbose]",Percent α-glucosidase inhibition,[6]; 31.25 µg/mL,59.7±1.7%
same,Percent α-glucosidase inhibition,[6]; 62.5 µg/mL,67.3±2.8%
same,Percent α-glucosidase inhibition,[6]; 125 µg/mL,71.7±1.7%
same,Percent α-glucosidase inhibition,[6]; 250 µg/mL,74.4± 2.3%
same,Percent α-glucosidase inhibition,[6]; 500 µg/mL,81.7±2.6%
same,Percent α-glucosidase inhibition,[6]; 1000 µg/mL,86.7±2.6%
"COc1ccc2c3c1O[C@H]1C[C@@H](O)C=C[C@@]31CCN(C)C2 [Galanthamine, Galanthamine hydrobromide, reference compound]",inhibition at 62.5 µg/mL,[7],71.4%
same,inhibition at 125 µg/mL,[7],78.6%
same,inhibition at 250 µg/mL,[7],82.8%
same,inhibition at 1000 µg/mL,[7],95%
"CCC(C=O)C1CC(=O)N(c2ccccc2)C1=O (centres unmarked) [2-(2,5-dioxo-1-phenylpyrrolidin-3-yl)butanal]",IC50,[8],78 µg/mL
same,IC50,[9],277 µg/mL
same,IC50,[10],231 µg/mL
same,IC50,[11],181 µg/mL
same,ABTS IC50 value,[3],84.36 µg/mL
same,ABTS % Inhibition (Mean±SEM),[3]; 62.5 µg/mL,48.08±2.19%
same,ABTS % Inhibition (Mean±SEM),[3]; 125 µg/mL,57.22±1.63%
same,ABTS % Inhibition (Mean±SEM),[3]; 250 µg/mL,61.28±0.84%
same,ABTS % Inhibition (Mean±SEM),[3]; 500 µg/mL,68.35±1.96%
same,ABTS % Inhibition (Mean±SEM),[3]; 1000 µg/mL,75.84±1.58%
same,ABTS % Inhibition (Mean±SEM),[3]; [16],72.85±1.17%
same,ABTS IC50 value,[3]; listed as test compound,139.74 µg/mL
same,H2O2 IC50 value,[4],752.21 µg/mL
same,H2O2 % Inhibition (Mean±SEM),[4]; 62.5 µg/mL,26.08±2.66%
same,H2O2 % Inhibition (Mean±SEM),[4]; 125 µg/mL,31.58±1.40%
same,H2O2 % Inhibition (Mean±SEM),[4]; 250 µg/mL,39.92±2.08%
same,H2O2 % Inhibition (Mean±SEM),[4]; 500 µg/mL,46.08±1.36%
same,H2O2 % Inhibition (Mean±SEM),[4]; 1000 µg/mL,54.82±1.82%
same,IC50,[12],422 µM
same,Acetylcholinesterase (AChE) Percent Inhibition (Mean±SEM),[12]; 1000 µg/mL,71.3±1.9%
same,inhibition at 62.5 µg/mL,"[12]; read-out: Acetylcholinesterase (AChE) Percent Inhibition (Mean±SEM), 62.5 μg/mL",39.6%
same,inhibition at 125 µg/mL,"[12]; read-out: Acetylcholinesterase (AChE) Percent Inhibition (Mean±SEM), 125 μg/mL",55.9%
same,inhibition at 250 µg/mL,"[12]; read-out: Acetylcholinesterase (AChE) Percent Inhibition (Mean±SEM), 250 μg/mL",61.2%
same,inhibition at 500 µg/mL,"[12]; read-out: Acetylcholinesterase (AChE) Percent Inhibition (Mean±SEM), 500 μg/mL",65.4%
same,inhibition at 1000 µg/mL,"[12]; read-out: Acetylcholinesterase (AChE) Percent Inhibition (Mean±SEM), 1000 μg/mL",71.3 ± 1.92%
same,Ascaridia galli Death Time,[1]; 10 mg/mL,18.42 ± 1.70 min
same,Ascaridia galli Paralysis Time,[1]; 10 mg/mL,06.54 ± 1.67 min
same,Ascaridia galli Death Time,[1]; 20 mg/mL,11.36 ± 1.94 min
same,Ascaridia galli Paralysis Time,[1]; 20 mg/mL,04.82 ± 1.38 min
same,Ascaridia galli Death Time,[1]; 40 mg/mL,09.39 ± 1.48 min
same,Ascaridia galli Paralysis Time,[1]; 40 mg/mL,02.19 ± 0.96 min
same,IC50,[7],539 µM
same,Butyrylcholinesterase (BChE) Percent Inhibition (Mean±SEM),[7]; 1000 µg/mL,73.4±1.9%
same,inhibition at 62.5 µg/mL,[7],36.9%
same,inhibition at 125 µg/mL,[7],49.3%
same,inhibition at 250 µg/mL,[7],52.7%
same,inhibition at 500 µg/mL,"[7]; read-out: Butyrylcholinesterase (BChE) Percent Inhibition (Mean±SEM), 500 μg/mL",64.3%
same,inhibition at 1000 µg/mL,[7],73.4 ± 1.92%
same,"cytotoxicity at 48 h, 1000 ppm",[13],16%
same,IC50,[14],> 3000 µg/mL
same,DPPH IC50 value,[5],139.74 µg/mL
same,DPPH % Inhibition (Mean±SEM),[5]; 62.5 µg/mL,33.32±2.04%
same,DPPH % Inhibition (Mean±SEM),[5]; 125 µg/mL,49.01±1.28%
same,DPPH % Inhibition (Mean±SEM),[5]; 250 µg/mL,61.41±2.36%
same,DPPH % Inhibition (Mean±SEM),[5]; 500 µg/mL,71.36±1.92%
same,DPPH % Inhibition (Mean±SEM),[5]; 1000 µg/mL,72.85±1.17%
same,DPPH % Inhibition (Mean±SEM),[5]; [16],75.84±1.58%
same,DPPH IC50 value,[5]; listed as test compound,84.36 µg/mL
same,Pheretima posthuma Death Time,[2]; 10 mg/mL,23.67 ± 1.52 min
same,Pheretima posthuma Paralysis Time,[2]; 10 mg/mL,06.67 ± 1.08 min
same,Pheretima posthuma Death Time,[2]; 20 mg/mL,19.23 ± 2.56 min
same,Pheretima posthuma Paralysis Time,[2]; 20 mg/mL,05.68 ± 0.34 min
same,Pheretima posthuma Death Time,[2]; 40 mg/mL,14.71 ± 1.73 min
same,Pheretima posthuma Paralysis Time,[2]; 40 mg/mL,02.48 ± 1.62 min
same,Pheretima posthuma Death Time,[2]; [17],14.71 min
same,Pheretima posthuma Paralysis Time,[2]; [17],2.48 min
